Screening results deposited in PubChem by Columbia University Molecular Screening Center.
Insulin prom act – activators of insulin promoter-driven GFP, primary screen, imaging, TRM-6 cells (human fetal islet line), eGFP reporter, cell count; plate-scaled: unstimulated 0, stimulated control 100; AID 1296, 2008; activation, % at 2 µM; 0.81% of 130,000 active;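 active = activation at 2 µM above a set limit, confirmed on inspection of the cell images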;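 note: share of cells whose green reporter signal exceeds an intensity cutoff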
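System – TRM-6 insulin promoter–eGFP reporter cells · Probe or stimulus – 0.75 µM tamoxifen as reporter inducer · Dosing – single-point 2 µM compound dose · Incubation – tamoxifen pre-incubation 15 h overnight, then compound exposure 48 h at 37 °C · Measured by – fixed-cell fluorescence microscopy, eGFP plus Hoechst · Evaluation – percent GFP-positive cells normalized to per-plate controls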
Hits are given with their value; 0 = inactive; + = active, no number; [ ] = another dose, or the depositor's remark. Shown is part of a subset that was picked to be rich in hits.

SMILES	Insulin prom act
Cc1ccc(S(=O)(=O)N2CCOCC2)cc1C(=O)Nc1c(C)n(C)n(-c2ccccc2)c1=O	0
CCCCCC(=O)N1CCCC(c2nc(-c3ccc(OC)cc3)no2)C1 (stereo unspecified)	77.1
CCOc1cc(CNCCCN2CCOCC2)cc(Br)c1OCc1ccccc1Cl	0
O=C(NCc1ccncc1)C(=O)C1C(=O)Nc2ccccc21 (stereo unspecified)	0
O=C(Nc1ccccc1)c1ccc2c(c1)OCCO2	0
COc1ccc(OCC(=O)Nc2ccccc2O)cc1	0
CC(C)(C)NC(=O)/C(=C\c1ccccc1F)NC(=O)c1ccc([N+](=O)[O-])cc1	0
O=C(NCc1ccccc1Cl)C(=O)c1c[nH]c2ccccc12	0
COc1ccccc1N1CCN(C2CCN(C(=O)COc3cccc(C)c3)CC2)CC1	0
CCN(C(=O)c1ccc(C)c(Br)c1)c1ccccc1	0
CCOc1ccc(CCNC(=O)COC(=O)c2ccco2)cc1OCC	0
COc1cc(CCC(=O)Nc2cc(Cl)ccc2N2CCN(C)CC2)cc(OC)c1OC	0
Cc1ccc2c(c1)[C@@H](O)C[C@@H](C)N2N=O	0
Cc1ccc(NC(=O)c2cc(NC(=O)c3ccccc3C(=O)O)ccc2N2CCCCC2)cc1	0
COc1ccc(NC(=O)/C(C#N)=C/c2ccc(OCc3ccccc3F)cc2)cc1	0
CCOC(=O)c1ccc(NC(=O)CSc2ccc(-c3ccncc3)nn2)cc1	0
O=c1[nH]c2cc3c(cc2cc1CN(CCO)S(=O)(=O)c1ccccc1Cl)OCCO3	0
CCOC(=O)/C(C#N)=C\C1=C(N2CCCC2)CC(C)(C)OC1	0
O=C(CN1C(=O)S/C(=C/C=C/c2ccccc2)C1=O)Nc1ccc(C(=O)O)cc1	550.0
CN1CCN(C(=O)CN(Cc2ccc(Cl)cc2)S(C)(=O)=O)CC1	578.6
CS(=O)(=O)N(CC(=O)NC1CCCC1)Cc1ccc(Cl)cc1	0
O=C(CNc1ccccc1)N/N=C/c1c[nH]c2ccccc12	0
CC(C)(C)c1c(Cl)c(O)c(-c2ccccc2)c(=O)n1-c1ccccc1	0
CCOc1cccc(CNc2ccc(O)cc2)c1OCc1ccc(Cl)cc1Cl	91.4
Cc1onc(-c2c(Cl)cccc2Cl)c1C(N)=S	0
SMILES	Insulin prom act
Cc1cc(Br)c(NC(=O)CCl)c(Br)c1	0
COc1ccc(N(C(=O)c2ccco2)S(=O)(=O)c2cc(OC)ccc2OC)cc1	0
COc1cc(/C=N/Nc2nc3ccccc3o2)cc(OC)c1O	0
CN(C)S(=O)(=O)c1cc(NC(=O)COC(=O)CCSc2ccc(Cl)cc2)ccc1Cl	0
CCN1CCN(C(=O)c2ccccc2N(Cc2ccccc2)S(=O)(=O)c2ccc(C)cc2)CC1	0
CNc1nc(N/N=C/c2ccc([N+](=O)[O-])cc2)nc(Nc2ccccc2)n1	0
CCOC(=O)CC1(c2ccccc2)CCOC(C)(C)C1 (stereo unspecified)	0
Cc1c(/C=N/NC(=O)c2cc(=O)[nH]c(=O)[nH]2)c2ccccn2c1C(=O)c1ccccc1	0
CCC(C)(C)NC(=O)C1CCN(S(=O)(=O)c2cccs2)CC1	+[fluoresces]
CCCn1nnnc1SCC(=O)N(C(C)C)C(C)C	0
Clc1ccccc1-c1nnc(-c2cccs2)o1	0
Cn1nnnc1SCC(=O)NCc1ccccc1	0
CCOC(=O)Cn1c(=O)sc2ccccc21	0
CCNc1nc(Oc2ccc(=O)[nH]n2)nc(SC)n1	0
O=C(Oc1ccc(C(=S)N2CCOCC2)cc1)c1ccccc1	0
CC1CC(C)CN(CCOc2ccccc2-c2ccccc2)C1 (stereo unspecified)	464
COc1cccc(NC(=S)N(CCCN2CCOCC2)C(C)c2cc3cccc(OC)c3o2)c1 (stereo unspecified)	258.8
CCN(CC)c1ccc(-c2nc3cnccc3n2C)cc1	0
CNC(=O)CSc1nc(-c2ccccc2)c(-c2ccccc2)[nH]1	0
CC(C)(C)SCCNC(=O)CSCc1ccc([N+](=O)[O-])cc1	0
Cc1cc(C)cc(N(CC(=O)N2CCOCC2)S(=O)(=O)c2ccccc2)c1	0
COc1ccc(CCN2C(=O)C(O)=C(C(=O)c3ccco3)C2c2cccs2)cc1OC (stereo unspecified)	0
COc1ccc(O[C@H]2C=C[C@@H](c3ccccc3)O[C@@H]2CO/N=C(\C)CCN2CCCCc3nc(C)c(C)cc32)cc1	0
Cn1nc(C(=O)OCCN2C(=O)c3ccccc3C2=O)c2ccccc2c1=O	0
COc1ccc(C2=NCCn3cccc32)c(OC)c1	0
SMILES	Insulin prom act
Fc1cc(F)cc(NC(=S)Nc2ccccc2N2CCOCC2)c1	0
CCOc1cc(CNCC2CCCN2CC)cc(Cl)c1OC (stereo unspecified)	345.0
CNS(=O)(=O)c1cc(OC)c(OC)cc1CC(=O)OC	0
O=C(c1ccco1)N1CCN(S(=O)(=O)Cc2ccc(Cl)cc2)CC1	420.0
CC(C)n1c(-c2ccco2)csc1=Nc1cccnc1	0
OCc1nc2ccccc2n1CCCOc1ccccc1	0
Cc1cccc(N=C2NC(=O)/C(=C/c3cccs3)S2)c1	0
CC(=O)Nc1ccccc1C(=O)C(=O)Nc1ccc(C(=O)NCC2CCCO2)cc1 (stereo unspecified)	0
O=C(Cc1ccc(Cl)cc1)c1c[nH]c(C(=O)NCCCn2ccnc2)c1	0
CN(C)C=NC(=O)/C(C#N)=C/c1ccccc1	0
CC(C)CC(=O)NC(=S)Nc1ccc(NC(=O)c2cccs2)cc1	0
Cc1ccsc1/C=N/N1CCN(C2c3ccccc3-c3ccccc32)CC1	0
CC(C)=Cc1c(O)nc2ccccn2c1=O	0
O=C(NNC(=S)NCC1CCCO1)c1cccc(S(=O)(=O)N2CCOCC2)c1 (stereo unspecified)	0
COc1ccc(C(=O)CCNc2ccc3c(c2)OCCO3)cc1	356
Cc1cnc(C)c(N(C)NC(=S)Nc2ccccc2)n1	485
CCCN1C=CC(=C/C=C(\C#N)C(=O)OCC)C=C1	141.0
Cc1cccc(-c2nc(CN3CCCC(C(=O)NC4CCCCCC4)C3)c(C)o2)c1 (stereo unspecified)	171
CCOC(=O)/C(C#N)=C/c1cccc(F)c1	0
CC(C)CN(CC(C)C)C(=O)C12CCC(C)(C(=O)O1)C2(C)C (stereo unspecified)	0
O=C(N=Nc1c(O)[nH]c2ccc(Cl)cc12)c1cc(-c2cccs2)nc2ccccc12	0
CN(C)c1ccc(C(=S)N2CCOCC2)cc1	150
CN(C)c1nc(Nc2ccccc2)nc(Oc2ccc(=O)[nH]n2)n1	0
CC1CCCC(n2c(=S)[nH]c3ccccc3c2=O)C1C (stereo unspecified)	0
O=C1c2cccnc2C(=O)N1Cc1ccc2c(c1)OCO2	0
